Results as given in ChEMBL document CHEMBL1124827, “The preparation of 2'-deoxy-2'-fluoro-1',2'-seconucleosides as potential antiviral agents” (J Med Chem, 1990).
Calls of active or inactive are those of the source.

Experiments:
[1] = system: unidentified adenovirus; assay: (§1) In vitro antiviral activity was determined against Adenovirus type 2 in monolayer culture of H.Ep.2 cells; type: functional, organism-based
[2] = system: LLC-MK2; assay: In vitro antiviral activity was determined against Punta toro virus in monolayer culture of LLC-MK2 cells; type: functional, cell-based; conditions: Cercopithecidae
How it was run: (§2)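 Virus was adsorbed for 1 h onto monolayers: H.Ep.2 cells for Adenovirus type 2, LLC-MK2 cells for Punta Toro, and Vero cells for Sicilian sandfly fever. Medium with a range of drug concentrations was then added. On the day of maximum cytopathic effect in virus-control wells, the medium was removed and the monolayers were stained with crystal violet. Cytopathic effect was scored microscopically.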

[3] = system: Vero; assay: Antiviral activity was determined as inhibition of plaque formation against Rift Valley fever in monolayer culture of Vero cells; type: functional, cell-based; conditions: Chlorocebus sabaeus
[4] = system: Vaccinia virus; assay: Antiviral activity was determined against Vaccinia virus; type: functional, organism-based; conditions: Orthopoxvirus vaccinia
[5] = system: Vero; assay: In vitro antiviral activity was determined against Japanese encephalitis virus in monolayer culture of Vero cells; type: functional, cell-based; conditions: Chlorocebus sabaeus
[6] = system: Vero; assay: In vitro antiviral activity was determined against Sicilian Sandfly Fever virus in monolayer culture of Vero cells; type: functional, cell-based; conditions: Chlorocebus sabaeus; how it was run: as §2
[7] = system: Vero; assay: In vitro antiviral activity was determined against Yellow Fever virus in monolayer culture of Vero cells; type: functional, cell-based; conditions: Chlorocebus sabaeus
[8] = system: Vesicular stomatitis virus; assay: Antiviral activity was determined against Vesicular Stomatitus virus; type: functional, organism-based
[9] = system: Human immunodeficiency virus 1; assay: Antiviral activity was determined against Human immunodeficiency virus; type: functional, organism-based
[10] = system: Pichinde virus; assay: Antiviral activity was determined against Pichinde virus; type: functional, organism-based
[11] = system: unidentified adenovirus; assay: as §1; type: functional, organism-based; how it was run: as §2; remark: listed apart in the source

Measured: Activity

O=c1[nH]c(=O)n(COC(CO)C(O)CF)cc1I (stereo not given)
not listed: [9] | [10] | [11]
inactive: all other assays above

NC(=O)c1ncn(COC(CO)C(O)CF)n1 (stereo not given)
not listed: [9] | [10] | [11]
inactive: all other assays above

O=c1ccn(COC2COP(=O)(Oc3ccc([N+](=O)[O-])cc3)OC2CF)c(=O)[nH]1 (stereo not given)
inactive: [1] | [4] | [8]

O=c1ccn(COC(CO)C(O)CF)c(=O)[nH]1 (stereo not given)
not listed: [10] | [11]
inactive: all other assays above

Cc1cn(COC(CO)C(O)CF)c(=O)[nH]c1=O (stereo not given)
not listed: [11]
inactive: all other assays above

Nc1nc(O)c2ncn(COC(CO)C(O)CF)c2n1 (stereo not given)
not listed: [1] | [10]
inactive: all other assays above

Cc1cn(COC2COP(=O)(Oc3ccc([N+](=O)[O-])cc3)OC2CF)c(=O)[nH]c1=O (stereo not given)
inactive: [1] | [4] | [8]
